Published values of several laboratories.
Compare with care: the assays were run in different laboratories.

| SMILES | system | conditions | half-life [h] |
| --- | --- | --- | --- |
| Oc1c(-n2ccnn2)cnn1-c1cc(N2CCOCC2)ncn1 | female dog, plasma | intravenous, 3 mg/kg | 2.7 |
| CC[C@@H]1CN(C(=O)NCC(F)(F)F)C[C@@H]1c1cnc2cnc3[nH]ccc3n12 | beagle dog, plasma | oral, 1 mg/kg, single dose | 11.6 |
| Cc1cnc(N2CC3(CCOCC3)C2)c(C(=O)Nc2ccc(C(=O)N3CCc4cc(C(=O)Nc5c(C)cccc5F)sc4-c4ccccc43)cc2)c1 | dog, plasma | intravenous, 0.1 mg/kg, single dose | 2.4 |
| CCn1c(=O)c(-c2cc(NC(=O)Nc3ccccc3)c(F)cc2Br)cc2cnc(NC)cc21 | beagle dog, plasma | oral, 5 mg/kg, single dose | 6.96 |
| O=C(NCCN1CCCC1)c1cc(-c2ccc(CN3CCOCC3)cc2)nc2ccc(F)cc12 | male beagle dog, blood | intravenous, 1 mg/kg | 13 |
| COc1cc2c3c(n(CCCN4CCOCC4)c(=O)c2cc1OC)-c1cc2c(cc1C3=O)OCO2 | female beagle dog, plasma | intravenous, 100 mg/m², infusion | 14 |
| C=CC(=O)Nc1cc(Nc2nccc(Nc3cc(Cl)c(F)cc3C(C)(C)O)n2)c(OC)cc1N1CC[C@@H](N(C)C)C1 | beagle dog, plasma | intravenous, 1 mg/kg | 13.9 |
| Cc1nnc2sc(C(=O)NCc3ccc(-c4cccnc4F)cc3)c(N)c2c1C | dog, plasma | intravenous | 1 |
